From PubChem BioAssay AID602271 (Johns Hopkins Ion Channel Center, 2012)
The source made the active and inactive calls.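 The calls were made as follows: active = changes KCNQ2 potassium channel current, up or down, at some tested dose, giving a fitted dose response; inactive = no effect at any dose or no dose response.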

The compounds below were run against Potassium voltage-gated channel subfamily KQT member 2 (Rattus norvegicus) (UniProt O88943) (assay: blockers of KCNQ2 potassium current – automated electrophysiology, CHO cells, orthogonal assay, SAR follow-up (AID 602271)). Conditions: automated patch clamp current.
Chain of Potassium voltage-gated channel subfamily KQT member 2 (Rattus norvegicus) (O88943 whole entry, looked up): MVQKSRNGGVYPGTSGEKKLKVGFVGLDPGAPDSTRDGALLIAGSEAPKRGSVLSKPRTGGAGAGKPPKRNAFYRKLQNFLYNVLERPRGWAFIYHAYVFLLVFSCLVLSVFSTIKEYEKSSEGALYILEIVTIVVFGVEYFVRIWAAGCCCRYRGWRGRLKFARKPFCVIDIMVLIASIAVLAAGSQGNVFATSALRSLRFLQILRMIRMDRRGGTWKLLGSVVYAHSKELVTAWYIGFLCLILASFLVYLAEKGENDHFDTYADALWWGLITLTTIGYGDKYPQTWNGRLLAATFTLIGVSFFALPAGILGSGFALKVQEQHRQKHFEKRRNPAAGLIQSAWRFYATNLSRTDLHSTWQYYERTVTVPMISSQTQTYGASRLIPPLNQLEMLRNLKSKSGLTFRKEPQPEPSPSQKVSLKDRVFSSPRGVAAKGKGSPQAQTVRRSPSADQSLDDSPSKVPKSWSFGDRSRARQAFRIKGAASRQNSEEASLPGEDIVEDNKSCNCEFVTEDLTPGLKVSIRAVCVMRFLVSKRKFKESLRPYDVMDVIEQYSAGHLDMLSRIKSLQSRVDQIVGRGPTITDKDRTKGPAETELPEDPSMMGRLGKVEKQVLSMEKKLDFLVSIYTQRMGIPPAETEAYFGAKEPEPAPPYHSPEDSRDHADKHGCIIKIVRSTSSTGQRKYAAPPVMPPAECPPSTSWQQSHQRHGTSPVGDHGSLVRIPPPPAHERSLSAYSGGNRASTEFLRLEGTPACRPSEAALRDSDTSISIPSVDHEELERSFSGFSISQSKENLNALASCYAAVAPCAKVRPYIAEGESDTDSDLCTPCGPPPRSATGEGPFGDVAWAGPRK
Procedure, shortened: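 System: KCNQ2-expressing CHO cells in automated perforated patch clamp / Medium: external saline pH 7.4, 4 mM KCl, K-gluconate/KCl internal pH 7.25 / Probe or stimulus: depolarization from -90 mV to +40 mV, 2,000 ms / Signal: automated patch clamp, amphotericin B perforation, steady-state current at +40 mV / Evaluation: current change % relative to pre-compound current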

Row | SMILES | IC50
1 | CN(C)c1ccccc1NC(=O)Cc1cccc(Cl)c1 | 27.5 µM
2 | COc1ccc(NC(=O)Cc2cccc(Cl)c2)c(OC)c1 | 1.24 µM
3 | O=C(Cc1cccc(Cl)c1)Nc1cccc(N2CCCC2)c1 | 1.02 µM
4 | O=C(Cc1cccc(Cl)c1)Nc1ccccc1-n1cccc1 | 12.3 µM
5 | O=C(Cc1cccc(Cl)c1)Nc1ccc(Cl)cc1Cl | 1.52 µM
6 | O=C(Cc1cccc(Cl)c1)Nc1ccccc1N1CCCCC1 | 7.09 µM
7 | O=C(Cc1cccc(Cl)c1)Nc1ccc(N2CCCC2)cc1 | 8.66 µM

Same assay, conditions: automated patch clamp current, at 30 µM (top of the series)

Row | SMILES | current change %, negative = inhibition
8 | O=C(Cc1cccc(Cl)c1)Nc1ccccc1N1CCOCC1 | inactive
9 | CCN(C)c1ccccc1NC(=O)Cc1cccc(Cl)c1 | inactive
10 | CN(Cc1ccccc1)c1ccccc1NC(=O)Cc1cccc(Cl)c1 | inactive
11 | O=C(Cc1cccc(Cl)c1)Nc1ccccc1N1CCCCCCC1 | inactive
12 | O=C(Cc1cccc(Cl)c1)Nc1ccc(F)cc1F | inactive
13 | O=C(Cc1cccc(Cl)c1)Nc1ccccc1F | inactive
14 | O=C(Cc1cccc(Cl)c1)Nc1cccc(F)c1F | inactive
15 | O=C(Cc1cccc(Cl)c1)Nc1cccc2c1OCO2 | inactive
16 | CCC(C(=O)N(C)c1ccccc1N1CCCC1)c1ccccc1 (configuration not stated) | inactive
17 | CN(C(=O)Cc1ccccc1)c1ccccc1N1CCCC1 | inactive
